In brackets after ≈: the same amount, converted by molar mass. Activity calls are given as the source filed them. The rule behind the calls is not given here.
How the values were obtained:
[1] = biological target: Serine/threonine-protein kinase PAK 5 (Homo sapiens, UniProt Q9P286); assay: Inhibition of full length PAK5 (unknown origin) expressed in HEK293 cells assessed as phosphate incorporation onto MBP preincubated for 5 mins followed by Cdc42, MBP, and mixture of ATP and [32P]-gamma-ATP addition measured after 20 mins by scintillation counting analysis; assay type: cell-based
[2] = biological target: T1, Serine/threonine-protein kinase PAK 6 (Homo sapiens, UniProt Q9NQU5); assay: Inhibition of full length human PAK6 assessed as phosphate incorporation onto MBP preincubated for 5 mins followed by Cdc42, MBP, and mixture of ATP and [32P]-gamma-ATP addition measured after 20 mins by scintillation counting analysis
[3] = biological target: T2, Serine/threonine-protein kinase PAK 1 (Homo sapiens, UniProt Q13153); assay: Non-ATP competitive inhibition of full-length human PAK1 assessed as phosphate incorporation onto MBP preincubated for 5 mins followed by Cdc42, MBP, and mixture of ATP and [32P]-gamma-ATP addition measured after 20 mins by scintillation counting analysis
[4] = biological target: T3, Serine/threonine-protein kinase PAK 4 (Homo sapiens, UniProt O96013); assay: Inhibition of PAK4 kinase domain (300 to 591) (unknown origin) assessed as phosphate incorporation onto MBP preincubated for 5 mins followed by Cdc42, MBP, and mixture of ATP and [32P]-gamma-ATP addition measured after 20 mins by scintillation counting analysis
[5] = Permeability of the compound by PAMPA; assay type: physicochemical
In short: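 PAMPA permeability was expressed as a calculated fraction absorbed (cFA).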

[6] = biological target: Cytochrome P450 3A4 (Homo sapiens, UniProt P08684); assay: Inhibition of CYP3A4 midazolam site (unknown origin); assay type: ADME
[7] = biological target: T4, Serine/threonine-protein kinase PAK 2 (Homo sapiens, UniProt Q13177); conditions: SU8686, 0.21 uM
[8] = Half life in rat liver microsomes; assay type: ADME
[9] = biological target: T4, Serine/threonine-protein kinase PAK 2; assay: Binding affinity to PAK2 (unknown origin) expressed in HEK293 cells after 1 hr by qPCR analysis; assay type: cell-based
[10] = test system: SU.86.86; assay: Cytotoxicity against human SU8686 cells assessed as growth inhibition at >2 uM after 5 days by CTG assay; assay type: functional, cell-based
[11] = biological target: T4, Serine/threonine-protein kinase PAK 2; conditions: SU8686, 0.009 to 20 uM
[12] = biological target: Histamine H1 receptor (Homo sapiens, UniProt P35367); assay: Inhibition of recombinant human histamine H1 receptor
[13] = biological target: T4, Serine/threonine-protein kinase PAK 2; conditions: SU8686, 6 to 20 uM
[14] = Aqueous solubility of the compound at pH 4; assay type: physicochemical; conditions: buffer
[15] = Aqueous solubility of the compound at pH 6.8; assay type: physicochemical; conditions: buffer
[16] = test system: SU.86.86; assay: Cytotoxicity against human SU8686 cells assessed as growth inhibition at 0.21 uM after 5 days by CTG assay in presence of PAK2 shRNA; assay type: functional, cell-based
[17] = biological target: T5, Muscarinic acetylcholine receptor M1 (Homo sapiens, UniProt P11229); assay: Inhibition of recombinant human muscarinic M1 receptor
T5 sequence (P11229 whole entry): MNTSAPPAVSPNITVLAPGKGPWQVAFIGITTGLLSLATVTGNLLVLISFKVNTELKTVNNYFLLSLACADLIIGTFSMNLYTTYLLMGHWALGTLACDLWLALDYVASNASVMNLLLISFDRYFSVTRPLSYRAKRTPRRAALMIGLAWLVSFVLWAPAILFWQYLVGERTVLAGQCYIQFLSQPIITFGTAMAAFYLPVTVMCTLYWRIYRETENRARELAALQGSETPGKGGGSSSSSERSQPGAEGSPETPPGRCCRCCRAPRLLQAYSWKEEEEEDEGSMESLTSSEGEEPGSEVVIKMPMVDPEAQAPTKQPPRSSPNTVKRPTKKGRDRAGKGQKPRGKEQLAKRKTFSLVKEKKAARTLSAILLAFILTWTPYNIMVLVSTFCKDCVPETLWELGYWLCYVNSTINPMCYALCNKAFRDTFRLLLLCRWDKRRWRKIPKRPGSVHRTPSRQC

[18] = biological target: Cytochrome P450 2C9 (Homo sapiens, UniProt P11712); assay: Inhibition of CYP2C9 (unknown origin); assay type: ADME
[19] = biological target: Cytochrome P450 2D6 (Homo sapiens, UniProt P10635); assay: Inhibition of CYP2D6 (unknown origin); assay type: ADME
[20] = Apparent permeability across apical to basolateral side in human Caco2 cells; assay type: ADME, cell-based; conditions: Caco-2
[21] = biological target: T2, Serine/threonine-protein kinase PAK 1; assay: Binding affinity to PAK1 (unknown origin) expressed in HEK293 cells after 1 hr by qPCR analysis; assay type: cell-based
[22] = biological target: T2, Serine/threonine-protein kinase PAK 1; assay: Inhibition of wild type dephosphorylated form of PAK1 (249 to 545) (unknown origin) expressed in Escherichia coli using 5-Fluo-Ahx-AKRRRLSSLRA-COOH as substrate preincubated for 60 mins followed by substrate addition measured after 60 mins by Caliper assay
[23] = biological target: T1, Serine/threonine-protein kinase PAK 6; assay: Binding affinity to PAK6 (unknown origin) expressed in HEK293 cells after 1 hr by qPCR analysis; assay type: cell-based
[24] = biological target: Serine/threonine-protein kinase PAK 3 (Homo sapiens, UniProt O75914); assay: Binding affinity to PAK3 (unknown origin) expressed in HEK293 cells after 1 hr by qPCR analysis; assay type: cell-based
[25] = biological target: T3, Serine/threonine-protein kinase PAK 4; assay: Binding affinity to PAK4 (unknown origin) expressed in HEK293 cells after 1 hr by qPCR analysis; assay type: cell-based
[26] = biological target: T2, Serine/threonine-protein kinase PAK 1; assay: Inhibition of wild type phosphorylated form of PAK1 (249 to 545) (unknown origin) expressed in Escherichia coli using 5-Fluo-Ahx-AKRRRLSSLRA-COOH as substrate preincubated for 60 mins followed by substrate addition measured after 60 mins by Caliper assay

Serine/threonine-protein kinase PAK 3, sequence (O75914 whole entry): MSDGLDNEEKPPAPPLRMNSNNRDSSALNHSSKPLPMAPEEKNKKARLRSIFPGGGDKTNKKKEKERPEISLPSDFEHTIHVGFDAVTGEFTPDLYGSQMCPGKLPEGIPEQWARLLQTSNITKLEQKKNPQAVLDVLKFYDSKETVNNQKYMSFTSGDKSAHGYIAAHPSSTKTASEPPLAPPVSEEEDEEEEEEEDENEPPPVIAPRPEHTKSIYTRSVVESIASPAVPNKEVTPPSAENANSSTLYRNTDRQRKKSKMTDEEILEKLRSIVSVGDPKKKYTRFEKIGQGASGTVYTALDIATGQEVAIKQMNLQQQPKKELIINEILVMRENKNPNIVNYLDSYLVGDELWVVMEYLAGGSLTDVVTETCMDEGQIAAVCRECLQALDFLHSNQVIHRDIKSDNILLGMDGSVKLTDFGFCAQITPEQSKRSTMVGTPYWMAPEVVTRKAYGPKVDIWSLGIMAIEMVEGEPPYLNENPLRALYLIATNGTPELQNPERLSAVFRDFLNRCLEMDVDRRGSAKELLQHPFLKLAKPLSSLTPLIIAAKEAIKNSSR
T3 sequence (O96013 whole entry, the tested form may be a part): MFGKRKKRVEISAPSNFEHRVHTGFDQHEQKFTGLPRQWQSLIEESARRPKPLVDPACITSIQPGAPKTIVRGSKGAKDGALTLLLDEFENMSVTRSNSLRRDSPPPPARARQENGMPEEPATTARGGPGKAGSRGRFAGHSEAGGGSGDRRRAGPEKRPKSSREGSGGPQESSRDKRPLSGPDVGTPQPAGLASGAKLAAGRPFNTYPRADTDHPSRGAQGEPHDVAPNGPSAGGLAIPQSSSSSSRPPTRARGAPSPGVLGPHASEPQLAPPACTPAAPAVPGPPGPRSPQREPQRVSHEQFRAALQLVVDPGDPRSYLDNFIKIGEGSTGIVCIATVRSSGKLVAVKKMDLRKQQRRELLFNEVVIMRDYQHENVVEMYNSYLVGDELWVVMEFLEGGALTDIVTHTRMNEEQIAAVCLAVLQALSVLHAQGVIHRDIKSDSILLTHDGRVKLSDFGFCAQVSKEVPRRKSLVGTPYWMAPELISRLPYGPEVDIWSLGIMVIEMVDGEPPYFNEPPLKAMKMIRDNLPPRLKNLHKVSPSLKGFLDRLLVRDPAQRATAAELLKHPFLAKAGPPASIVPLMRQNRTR
T2 sequence (Q13153 whole entry, the tested form may be a part): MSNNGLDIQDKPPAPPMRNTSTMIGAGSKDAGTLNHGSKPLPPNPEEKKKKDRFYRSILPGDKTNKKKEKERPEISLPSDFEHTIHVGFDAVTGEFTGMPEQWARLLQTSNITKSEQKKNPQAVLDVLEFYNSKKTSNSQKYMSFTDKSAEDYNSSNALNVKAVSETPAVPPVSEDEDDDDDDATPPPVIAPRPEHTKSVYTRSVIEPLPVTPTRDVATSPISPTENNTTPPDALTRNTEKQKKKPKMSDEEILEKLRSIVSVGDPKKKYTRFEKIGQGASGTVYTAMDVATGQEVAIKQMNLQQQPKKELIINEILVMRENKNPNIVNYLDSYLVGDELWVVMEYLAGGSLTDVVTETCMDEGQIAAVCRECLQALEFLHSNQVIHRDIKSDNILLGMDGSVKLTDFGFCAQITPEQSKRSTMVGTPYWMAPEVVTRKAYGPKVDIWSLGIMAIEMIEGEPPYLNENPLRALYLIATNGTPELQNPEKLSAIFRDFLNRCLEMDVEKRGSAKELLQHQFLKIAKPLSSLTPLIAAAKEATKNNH
T1 sequence (Q9NQU5 whole entry): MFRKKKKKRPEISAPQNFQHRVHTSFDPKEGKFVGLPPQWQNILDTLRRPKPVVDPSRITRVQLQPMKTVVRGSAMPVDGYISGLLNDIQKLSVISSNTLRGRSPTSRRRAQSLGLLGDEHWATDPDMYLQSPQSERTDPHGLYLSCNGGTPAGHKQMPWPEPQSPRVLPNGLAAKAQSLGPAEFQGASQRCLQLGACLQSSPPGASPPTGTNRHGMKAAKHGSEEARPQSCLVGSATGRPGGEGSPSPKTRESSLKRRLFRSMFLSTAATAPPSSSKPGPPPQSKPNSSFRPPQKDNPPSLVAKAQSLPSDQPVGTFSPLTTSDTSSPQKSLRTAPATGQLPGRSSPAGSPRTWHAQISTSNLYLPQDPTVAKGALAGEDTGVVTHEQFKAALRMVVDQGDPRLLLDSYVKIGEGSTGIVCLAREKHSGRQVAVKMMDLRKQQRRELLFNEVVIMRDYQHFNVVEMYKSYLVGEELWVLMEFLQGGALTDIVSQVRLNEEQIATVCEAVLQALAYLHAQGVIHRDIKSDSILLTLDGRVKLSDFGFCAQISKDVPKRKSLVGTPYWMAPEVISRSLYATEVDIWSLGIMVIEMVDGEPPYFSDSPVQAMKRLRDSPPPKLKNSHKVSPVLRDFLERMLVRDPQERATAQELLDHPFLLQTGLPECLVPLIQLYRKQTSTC
T4 sequence (Q13177 whole entry): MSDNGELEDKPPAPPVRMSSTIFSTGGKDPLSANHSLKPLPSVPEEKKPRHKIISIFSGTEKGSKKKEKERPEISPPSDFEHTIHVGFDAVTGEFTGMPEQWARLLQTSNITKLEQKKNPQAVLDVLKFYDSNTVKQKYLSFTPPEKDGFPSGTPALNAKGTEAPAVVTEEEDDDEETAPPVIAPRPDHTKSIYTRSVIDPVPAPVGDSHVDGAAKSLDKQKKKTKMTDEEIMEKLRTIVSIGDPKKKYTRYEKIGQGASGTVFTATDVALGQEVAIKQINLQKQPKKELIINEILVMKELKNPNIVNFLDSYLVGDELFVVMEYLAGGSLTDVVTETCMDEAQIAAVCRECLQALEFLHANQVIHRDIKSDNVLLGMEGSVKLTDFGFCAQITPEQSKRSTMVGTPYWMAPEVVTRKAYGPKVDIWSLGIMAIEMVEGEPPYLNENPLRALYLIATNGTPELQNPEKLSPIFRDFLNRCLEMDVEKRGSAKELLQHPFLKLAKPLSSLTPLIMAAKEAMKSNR
Histamine H1 receptor, sequence (P35367 whole entry): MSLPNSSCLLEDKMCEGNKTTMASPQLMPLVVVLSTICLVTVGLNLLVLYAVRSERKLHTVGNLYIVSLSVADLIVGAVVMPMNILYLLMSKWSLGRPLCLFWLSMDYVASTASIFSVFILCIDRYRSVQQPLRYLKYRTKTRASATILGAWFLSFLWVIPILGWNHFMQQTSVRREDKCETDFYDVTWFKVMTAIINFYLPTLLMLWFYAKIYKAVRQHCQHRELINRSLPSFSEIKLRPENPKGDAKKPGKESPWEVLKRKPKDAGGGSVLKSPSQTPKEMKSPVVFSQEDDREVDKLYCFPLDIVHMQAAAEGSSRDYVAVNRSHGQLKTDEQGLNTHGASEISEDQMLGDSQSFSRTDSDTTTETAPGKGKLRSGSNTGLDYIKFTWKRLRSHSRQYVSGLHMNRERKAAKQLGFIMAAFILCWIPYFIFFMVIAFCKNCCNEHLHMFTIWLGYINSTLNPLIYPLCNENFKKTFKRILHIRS
Cytochrome P450 3A4, sequence (P08684 whole entry): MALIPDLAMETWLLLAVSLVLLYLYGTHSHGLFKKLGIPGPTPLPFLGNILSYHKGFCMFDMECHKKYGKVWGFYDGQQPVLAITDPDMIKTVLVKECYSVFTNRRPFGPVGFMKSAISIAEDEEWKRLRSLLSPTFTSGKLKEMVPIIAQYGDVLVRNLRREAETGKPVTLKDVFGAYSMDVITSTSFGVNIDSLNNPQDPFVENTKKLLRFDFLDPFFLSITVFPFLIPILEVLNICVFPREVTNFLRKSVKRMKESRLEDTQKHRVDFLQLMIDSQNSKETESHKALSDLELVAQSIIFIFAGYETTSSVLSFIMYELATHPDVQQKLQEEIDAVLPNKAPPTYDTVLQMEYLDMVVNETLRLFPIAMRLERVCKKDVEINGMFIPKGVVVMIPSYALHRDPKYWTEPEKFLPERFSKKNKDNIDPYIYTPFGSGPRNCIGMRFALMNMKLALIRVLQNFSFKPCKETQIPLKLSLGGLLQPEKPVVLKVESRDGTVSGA
Serine/threonine-protein kinase PAK 5, sequence (Q9P286 whole entry): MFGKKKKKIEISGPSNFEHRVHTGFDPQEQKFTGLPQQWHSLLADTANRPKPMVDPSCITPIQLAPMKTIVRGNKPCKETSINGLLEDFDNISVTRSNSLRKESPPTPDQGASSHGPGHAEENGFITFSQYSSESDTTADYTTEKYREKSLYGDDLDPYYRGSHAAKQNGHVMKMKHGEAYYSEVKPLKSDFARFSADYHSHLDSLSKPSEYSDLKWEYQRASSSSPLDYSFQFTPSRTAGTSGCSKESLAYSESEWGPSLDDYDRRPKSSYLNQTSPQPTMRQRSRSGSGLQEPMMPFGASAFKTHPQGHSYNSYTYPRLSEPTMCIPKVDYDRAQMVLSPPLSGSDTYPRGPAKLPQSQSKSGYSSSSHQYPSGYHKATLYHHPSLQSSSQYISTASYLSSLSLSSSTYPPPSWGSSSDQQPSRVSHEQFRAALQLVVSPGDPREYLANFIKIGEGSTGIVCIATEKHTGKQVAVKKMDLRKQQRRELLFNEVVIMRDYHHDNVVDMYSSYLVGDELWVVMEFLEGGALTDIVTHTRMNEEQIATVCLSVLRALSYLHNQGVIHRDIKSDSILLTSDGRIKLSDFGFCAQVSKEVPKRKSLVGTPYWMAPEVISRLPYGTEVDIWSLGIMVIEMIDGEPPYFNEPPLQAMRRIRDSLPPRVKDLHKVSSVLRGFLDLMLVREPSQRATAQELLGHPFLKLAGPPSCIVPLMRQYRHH

| SMILES | Kd [9] [µM] | IC50 [12] [µM] | solubility [15] [µM] | IC50 [17] [µM] | Kd [21] [µM] | IC50 [22] [µM] | Kd [23] [µM] | Kd [24] [µM] | Kd [25] [µM] | further results |
| --- | --- | --- | --- | --- | --- | --- | --- | --- | --- | --- |
| Oc1ccc2ccccc2c1SSc1c(O)ccc2ccccc12 | – | – | – | – | – | – | – | – | – | IC50 [1]: > 10 µM; IC50 [2]: > 10 µM; IC50 [3]: 2.5 µM; IC50 [4]: > 10 µM |
| CC(C)NC(=O)N1CC[C@H](NC2=Nc3cc(F)ccc3N(CC(F)F)c3ccc(Cl)cc32)C1 | 0.4 | > 30 | 55 (≈ 26.4 µg/mL) | > 30 | – | – | – | – | – | permeability [5]: permeable; INH [6]: 13.2 µM; inhibition [7]: Active; half-life [8]: 3.5 min; growth inhibition (GI) [10]: Active; inhibition [11]: Active; inhibition [13]: Active; solubility [14]: > 1000 µM; growth inhibition (GI) [16]: Active; INH [18]: 16.7 µM; INH [19]: > 20 µM; Papp A→B [20]: 0.428 ×10⁻⁶ cm/s |
| CCN1c2ccc(F)cc2N=C(N2CCN(C)CC2)c2cc(Cl)ccc21 | > 40 | – | – | – | 0.34 | 0.323 | > 40 | > 40 | > 40 | – |
| CN1CCN(C2=Nc3cc(F)ccc3Nc3ccc(F)cc32)CC1 | – | 0.001 | – | 0.006 | – | 12 | – | – | – | IC50 [26]: 54 µM |
| CCN1c2ccc(F)cc2N=C(N[C@H]2CCN(C(=O)OC(C)(C)C)C2)c2cc(Cl)ccc21 | > 40 | – | – | – | 0.13 | 0.19 | > 40 | > 40 | > 40 | – |
| CCN1c2ccc(F)cc2N=C(N[C@H]2CCN(C(=O)NC(C)(C)C)C2)c2cc(Cl)ccc21 | 1.1 | – | < 4 | – | – | – | – | > 40 | > 40 | – |

From ChEMBL document CHEMBL3608218, “Optimization of a Dibenzodiazepine Hit to a Potent and Selective Allosteric PAK1 Inhibitor” (ACS Med Chem Lett, 2015)
